Test results from ChEMBL document CHEMBL1136217, “Mapping the kinase domain of Janus Kinase 3” (Bioorg Med Chem Lett, 2003).
Blank lines part the entries; values can stand above or below the molecule they belong to. Activity calls are given as the source filed them. The rule behind the calls is not given here.

What was measured:
[1] = biological target: T1, Tyrosine-protein kinase JAK3 (Homo sapiens, UniProt P52333); assay: Inhibitory activity against Janus Kinase 3 protein tyrosine kinase.
T1 sequence (P52333 whole entry): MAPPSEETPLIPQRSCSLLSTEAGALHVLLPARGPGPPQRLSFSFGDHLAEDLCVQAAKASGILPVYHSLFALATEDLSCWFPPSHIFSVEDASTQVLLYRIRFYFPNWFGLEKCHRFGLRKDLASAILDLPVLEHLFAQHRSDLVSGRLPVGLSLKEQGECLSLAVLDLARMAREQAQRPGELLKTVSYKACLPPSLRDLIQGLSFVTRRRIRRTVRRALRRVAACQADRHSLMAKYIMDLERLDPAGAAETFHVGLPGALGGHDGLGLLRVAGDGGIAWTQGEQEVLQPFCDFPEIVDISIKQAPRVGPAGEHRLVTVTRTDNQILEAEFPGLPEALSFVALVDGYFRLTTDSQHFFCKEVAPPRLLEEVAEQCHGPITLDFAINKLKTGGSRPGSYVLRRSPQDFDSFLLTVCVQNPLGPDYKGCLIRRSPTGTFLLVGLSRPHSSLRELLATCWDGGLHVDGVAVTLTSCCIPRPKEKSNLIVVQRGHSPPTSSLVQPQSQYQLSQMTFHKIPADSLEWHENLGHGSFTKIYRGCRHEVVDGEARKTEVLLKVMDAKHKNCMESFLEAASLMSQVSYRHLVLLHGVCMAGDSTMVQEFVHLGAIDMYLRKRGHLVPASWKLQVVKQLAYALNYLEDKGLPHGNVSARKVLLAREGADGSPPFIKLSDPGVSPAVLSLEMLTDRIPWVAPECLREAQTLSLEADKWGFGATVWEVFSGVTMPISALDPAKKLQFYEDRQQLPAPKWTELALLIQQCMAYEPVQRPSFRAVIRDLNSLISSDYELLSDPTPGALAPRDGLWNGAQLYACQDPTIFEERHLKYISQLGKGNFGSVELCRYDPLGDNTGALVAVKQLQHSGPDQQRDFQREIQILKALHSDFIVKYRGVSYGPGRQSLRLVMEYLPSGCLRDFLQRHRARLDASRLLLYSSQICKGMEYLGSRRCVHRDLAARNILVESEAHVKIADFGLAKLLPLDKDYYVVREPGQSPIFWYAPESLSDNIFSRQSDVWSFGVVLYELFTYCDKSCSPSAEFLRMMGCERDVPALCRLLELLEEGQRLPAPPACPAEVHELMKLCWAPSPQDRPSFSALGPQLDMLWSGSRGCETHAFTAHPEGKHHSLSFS

CTLL [2] = assay: Inhibitory activity against IL-2 induced proliferation of mouse CTLL cells; type: functional, cell-based
[3] = Area under curve (AUC) following ip administration at 1 mg/kg; type: ADME, organism-based; design: dose 1 mg/kg, route intraperitoneal; conditions: in vivo
T-cell [4] = assay: Inhibitory activity against IL-2 induced proliferation of human T-cells; type: functional, cell-based
[5] = T max following ip administration at 1 mg/kg; type: ADME, organism-based; design: dose 1 mg/kg, route intraperitoneal; conditions: in vivo
[6] = Terminal T1/2 following ip administration at 1 mg/kg; type: ADME, organism-based; design: dose 1 mg/kg, route intraperitoneal; conditions: in vivo
[7] = Cp max following ip administration at 1 mg/kg; type: ADME, organism-based; design: dose 1 mg/kg, route intraperitoneal; conditions: plasma, read-out: Cp max
T-cell [8] = assay: Inhibitory activity against IL-2 induced proliferation in human T-cells; type: functional, cell-based
CTLL [9] = assay: Inhibitory activity against IL-2 induced proliferation in mouse CTLL cells; type: functional, cell-based
Procedure, shortened: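 Murine CTLL cells were seeded at 2 × 10^4 per well without IL-2 for 6 h. At time zero, recombinant human IL-2 (10 U/mL) and inhibitor in DMSO (0.5% final) were added. [3H]-thymidine (1 µCi/well) was added at 18 h, and cells were harvested at 24 h. Proliferation was read as incorporated radioactivity by scintillation counting.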

[10] = biological target: Tyrosine-protein kinase JAK3 (Mus musculus) (UniProt Q62137); conditions: at 3 µM
Sequence of Tyrosine-protein kinase JAK3 (Mus musculus) (Q62137 whole entry, looked up): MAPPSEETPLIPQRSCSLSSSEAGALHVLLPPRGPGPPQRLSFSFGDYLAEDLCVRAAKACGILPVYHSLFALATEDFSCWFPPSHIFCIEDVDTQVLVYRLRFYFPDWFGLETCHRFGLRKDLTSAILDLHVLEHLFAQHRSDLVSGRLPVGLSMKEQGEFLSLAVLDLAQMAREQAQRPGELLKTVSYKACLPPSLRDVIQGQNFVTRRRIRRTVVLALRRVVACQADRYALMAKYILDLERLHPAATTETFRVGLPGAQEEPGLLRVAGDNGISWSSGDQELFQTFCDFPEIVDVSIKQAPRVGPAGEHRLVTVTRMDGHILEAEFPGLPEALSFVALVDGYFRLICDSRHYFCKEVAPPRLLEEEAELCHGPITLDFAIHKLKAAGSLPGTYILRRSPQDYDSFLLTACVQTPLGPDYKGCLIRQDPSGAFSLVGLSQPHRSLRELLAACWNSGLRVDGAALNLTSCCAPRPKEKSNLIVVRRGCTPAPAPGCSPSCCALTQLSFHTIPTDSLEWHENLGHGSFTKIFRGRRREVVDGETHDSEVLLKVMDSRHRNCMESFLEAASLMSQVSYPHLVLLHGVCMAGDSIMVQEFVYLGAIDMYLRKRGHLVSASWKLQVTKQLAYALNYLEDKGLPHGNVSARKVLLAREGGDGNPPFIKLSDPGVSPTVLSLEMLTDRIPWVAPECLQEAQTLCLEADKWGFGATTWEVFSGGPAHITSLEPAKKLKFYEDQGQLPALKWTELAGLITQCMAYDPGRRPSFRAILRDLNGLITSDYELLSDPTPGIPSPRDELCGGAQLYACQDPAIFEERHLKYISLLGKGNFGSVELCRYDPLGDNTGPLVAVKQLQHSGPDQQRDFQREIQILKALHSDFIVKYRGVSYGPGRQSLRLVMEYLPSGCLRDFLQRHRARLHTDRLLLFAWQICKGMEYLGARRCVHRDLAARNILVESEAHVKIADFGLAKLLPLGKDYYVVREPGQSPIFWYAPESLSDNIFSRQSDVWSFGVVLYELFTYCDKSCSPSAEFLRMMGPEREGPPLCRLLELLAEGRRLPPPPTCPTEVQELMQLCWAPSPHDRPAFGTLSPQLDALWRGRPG

SMILES: O=C1Nc2ccc(C(=O)c3cccs3)cc2/C1=C/c1ccc(F)cc1
IC50 [1]: 4900 nM

SMILES: O=C1Nc2cnc(-c3cccnc3)cc2/C1=C/c1ccc[nH]1
IC50 (CTLL [2]): 450 nM
AUC [3]: 4580 ng·h/mL
IC50 (T-cell [4]): 30 nM
Tmax [5]: 0.5 h
half-life [6]: 3.3 h
Cmax [7]: 700 ng/mL

SMILES: CS(=O)(=O)c1ccc(/C=C2\C(=O)Nc3ccc(C(=O)c4cccs4)cc32)cc1
IC50 [1]: 7100 nM

SMILES: O=C1Nc2ncc(-c3cccnc3)cc2/C1=C/c1ccc[nH]1
IC50 (T-cell [8]): 2000 nM
IC50 (CTLL [9]): 2300 nM

SMILES: O=C1Nc2ccc([N+](=O)[O-])cc2/C1=C/c1ccc[nH]1
IC50 [1]: 710 nM

SMILES: O=C1Nc2ccc(-c3cccnc3)cc2/C1=C/c1ccc[nH]1
AUC [3]: 7690 ng·h/mL
Tmax [5]: 0.5 h
half-life [6]: 3 h
Cmax [7]: 600 ng/mL

SMILES: O=C1Nc2ccc(C(=O)c3cccs3)cc2/C1=C/c1ccccc1
IC50 [1]: 2300 nM

SMILES: O=C1Nc2ccc(NC(=O)c3ccccc3)cc2/C1=C/c1ccc[nH]1
IC50 [1]: 870 nM

Continued, in another order:

IC50 [1]: 200 nM
SMILES: CN(C)c1ccc(/C=C2\C(=O)Nc3ccc(C(=O)c4cccs4)cc32)cc1

IC50 [1]: 168 nM
SMILES: O=C1Nc2ccc(C(=O)c3cccnc3)cc2/C1=C/c1ccc[nH]1

IC50 [1]: 190 nM
SMILES: O=C1Nc2ccc(C(O)c3cccs3)cc2/C1=C/c1ccc[nH]1 (centres undefined)

IC50 [1]: 700 nM
SMILES: CC(=O)Nc1ccc(/C=C2\C(=O)Nc3ccc(C(=O)c4cccs4)cc32)cc1

IC50 [1]: 260 nM
SMILES: O=C1Nc2ccc(C(=O)c3cccs3)cc2/C1=C/C(=O)c1ccc[nH]1

IC50 [1]: 26 nM
SMILES: O=C1Nc2ccc(C(=O)c3cccs3)cc2/C1=C/c1ccc[nH]1

inhibition [10]: Active
IC50 [1]: 235 nM
SMILES: O=C1Nc2ccc(-c3cccnc3)nc2/C1=C/c1ccc[nH]1
IC50 (CTLL [2]): 920 nM
IC50 (T-cell [4]): 700 nM

IC50 [1]: 210 nM
SMILES: CN(C)C(=O)c1ccc2c(c1)/C(=C/c1ccc[nH]1)C(=O)N2

IC50 [1]: 213 nM
SMILES: O=C1Nc2ccc(C(=O)O)cc2/C1=C/c1ccc[nH]1
